Measured values from different studies.
Protocols differ between the studies behind these lines.
Target: Serine/threonine-protein kinase 26 (STK26, Homo sapiens, UniProt Q9P289)

Compound	assay	conditions	remaining binding [%]
O=C(Nc1cccnn1)N1CCC(=Cc2cccc(Oc3ccc(C(F)(F)F)cn3)c2)CC1	cell-free assay, competition with immobilised ligand	1 µM	100
CN1CCN(c2ccc(Nc3nccc(-c4ccccc4)n3)cc2C(F)(F)F)CC1	binding	10 µM	81
Cc1nc(C2CCN(C(=O)c3ccc(OC(F)(F)F)cc3N)CC2)c2ncc(N3CCN(C)CC3)cc2n1	cell-free assay, competition with immobilised ligand	1 µM	100
COc1cnc(Nc2cccc(S(N)(=O)=O)c2)nc1N1CCN(c2ccccc2)C(=O)C1	binding, competition with immobilised ligand	1 µM	83
O=C(c1ccc(Nc2ncc(Cl)c(-c3ccc(Cl)s3)n2)cc1)N1CCC(N2CCCC2)CC1	binding, competition with immobilised ligand	1 µM	30
CN([C@@H]1CCc2c(CC(=O)O)c3ccccc3n2C1)S(=O)(=O)c1ccc(F)cc1	cell-free assay, competition with immobilised ligand	1 µM	79
c1cncc(-c2cccc(Nc3nccc(NC4CCCCC4)n3)c2)c1	binding, competition with immobilised ligand	10 µM	83
Nc1ncc2c(n1)-c1c([nH]c3ccc(C#CC4CC4)cc13)CCCC2	binding, competition with immobilised ligand	1 µM	99
C[C@@H](c1ccc(-n2cnc3c(N)ncnc32)cc1)N1CCc2nn(C)c(Cc3ccccc3)c2C1=O	binding, competition with immobilised ligand	0.1 µM	88
CCN1CCN(Cc2ccc(C(=O)Nc3ccc(C)c(Oc4ccc5c(c4)CC(=O)N5)c3)cc2C(F)(F)F)CC1	binding, competition with immobilised ligand	1 µM	100
O=C(NCCCN1CCOCC1)c1ccc(Nc2ncc(Cl)c(-c3ccc(Cl)s3)n2)cc1	binding, competition with immobilised ligand	1 µM	16
CCC(=O)N[C@@H]1CC[C@H](C(=O)N(C)c2ccc(-c3nc4ccccc4o3)cc2)C1	cell-free assay, competition with immobilised ligand	1 µM	77
O=C(NCCCN1CCOCC1)c1ccc(Nc2nccc(-c3cc4ccccc4s3)n2)cc1	binding, competition with immobilised ligand	1 µM	87
O=C(NCC1CCOCC1)c1n[nH]cc1NC(=O)c1c(F)cccc1F	binding, competition with immobilised ligand	1 µM	77
